9 compounds from ChEMBL document CHEMBL3351242, “Tetrahydroxanthene-1,3(2H)-dione derivatives from Uvaria valderramensis” (2014) can be followed below.

Values after ≈ are worked out from the molar mass of the structure shown. Active and inactive are the calls of the source. The calls are words filed in the database; no cut-off is given here.

Holding throughout (assay type): functional
The test system of assay [1] is Mycobacterium tuberculosis. Nature of the assay: Antitubercular activity against Mycobacterium tuberculosis H37Rv by MABA assay. The procedure, abridged:
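Microplate Alamar Blue assay on the H37Rv strain, with rifampin, isoniazid and streptomycin as positive drug controls; values reported as MIC in μg/mL.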

A further assay deals with K562. Briefly: Cytotoxicity against human K562 cells. Summed up: (§1)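 Growth inhibition measured colorimetrically with CellTiter-Blue and MTT read-outs, with imatinib as reference drug; values reported as GI50 in μg/mL.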
Another assay deals with HUVEC. Briefly: Cytotoxicity against HUVEC. The settings on record: Homo sapiens. Summed up:
as §1

Another assay deals with HeLa. Nature of the assay: Cytotoxicity against human HeLa cells. Summed up: as §1

For orientation: MIC means the lowest concentration that inhibits growth of the organism. `COc1ccc2c(c1)C[C@]1(OC)C(=O)/C(=C(O)/C=C/c3ccccc3)C(=O)C[C@@]1(OC)O2` showed an MIC in assay [1] of 10 µg/mL (≈ 22.9 µM).

What is called GI50 is the concentration that inhibits growth by half. Low values mean greater sensitivity of the cells, high ones lower sensitivity of the cells. With `CC(=O)O[C@@H]1C(=O)C=COC=C1COC(=O)c1ccccc1`, the GI50 amounted to 1.4 µg/mL (≈ 4.63 µM) with K562 and 5.4 µg/mL (≈ 17.9 µM) in the assay on HUVEC. Also, in assay [1], the lowest concentration to inhibit growth (MIC) was 32 µg/mL (≈ 106 µM).

Turning to `COc1ccc2c(c1)C[C@]1(O)C(=O)/C(=C(O)/C=C/c3ccccc3)C(=O)C[C@@]1(OC)O2` (relative stereo), the MIC result in assay [1] was “inactive”.

Compound `COc1ccc(C[C@H]2c3cc(O)c(OC)cc3CCN2C)cc1O` [(S)-RETICULINE] returned an MIC in assay [1] of 32 µg/mL (≈ 97.1 µM).

The CC50 is the concentration that lowers cell viability or growth by half. The low end stands for greater toxicity to the cells, the high end for lower toxicity to the cells. For the compound `COc1cccc2c1C(=O)c1c(O)c3c(c(O)c1C2=O)C[C@@](O)(C(=O)CO)C[C@@H]3O[C@H]1C[C@H](N)[C@H](O)[C@H](C)O1` [DOXORUBICIN], the GI50 came to 1 µg/mL (≈ 1.84 µM) in the assay with K562 and 0.1 µg/mL (≈ 0.184 µM) in the assay with HUVEC. The compound further registered a half-maximal cytotoxic concentration (CC50) in the assay on HeLa of 2 µg/mL (≈ 3.68 µM).

`Cc1ccc(NC(=O)c2ccc(CN3CCN(C)CC3)cc2)cc1Nc1nccc(-c2cccnc2)n1` [IMATINIB]: the 50% growth inhibitory concentration (GI50) in the assay with K562 was 0.1 µg/mL (≈ 0.203 µM); in the assay on HUVEC, over 10 µg/mL. For the same compound, the 50% cytotoxic concentration (CC50) in the assay on HeLa is over 10 µg/mL.

`NNC(=O)c1ccncc1` [ISONIAZID] showed an MIC in assay [1] of 0.63 µg/mL (≈ 4.59 µM).

With `CO[C@H]1/C=C/O[C@@]2(C)Oc3c(C)c(O)c4c(O)c(c(/C=N/N5CCN(C)CC5)c(O)c4c3C2=O)NC(=O)/C(C)=C\C=C\[C@H](C)[C@H](O)[C@@H](C)[C@@H](O)[C@@H](C)[C@H](OC(C)=O)[C@@H]1C` [RIFAMPIN], the lowest concentration to inhibit growth in assay [1] (MIC) was 0.15 µg/mL (≈ 0.182 µM).

Consider `CN[C@@H]1[C@H](O[C@H]2[C@H](O[C@H]3[C@H](O)[C@@H](O)[C@H](N=C(N)N)[C@@H](O)[C@@H]3N=C(N)N)O[C@@H](C)[C@]2(O)C=O)O[C@@H](CO)[C@H](O)[C@H]1O` [STREPTOMYCIN], for which the MIC in assay [1] was 0.83 µg/mL (≈ 1.43 µM).
